The text below walks through data of ChEMBL document CHEMBL1159367, “Antineoplastic agents. 485. Isolation and structure of cribrostatin 6, a dark blue cancer cell growth inhibitor from the marine sponge Cribrochalina sp” (2003).

Values after ≈ are worked out from the molar mass of the structure shown. A value given as a limit tells only on which side of the number the result lay.

Format in all cases: functional
Assay [1] deals with MCF7. As to the kind of experiment: Growth inhibition of human MCF7 cells.
Assay [2] deals with Stenotrophomonas maltophilia. As to the kind of experiment: Antimicrobial activity against Stenotrophomonas maltophilia ATCC 13637 by broth microdilution susceptibility assay. A general note: Broth dilution looks for growth in wells or tubes with falling amounts of substance.
Assay [3] deals with NCI-H460. Briefly: Growth inhibition of human NCI-H460 cells.
The test system of assay [4] is KM-20L2. Briefly: Growth inhibition of human KM20L2 cells.
Assay [5] relates to Enterobacter cloacae. As to the kind of experiment: Antimicrobial activity against Enterobacter cloacae ATCC 13047 by broth microdilution susceptibility assay.
The subject of assay [6] is Enterococcus faecalis. Briefly: Antimicrobial activity against Enterococcus faecalis ATCC 29212 isolate by broth microdilution susceptibility assay. A digest of the protocol: (§1)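 Broth microdilution susceptibility testing following established reference methods. MIC was taken as the lowest compound concentration giving complete inhibition of visible growth, with wells optically clear.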

In assay [7] the test system is Micrococcus luteus. As to the kind of experiment: Antimicrobial activity against Micrococcus luteus Presque Isle 456 by broth microdilution susceptibility assay.
For assay [8], the system named is Streptococcus pneumoniae. As to the kind of experiment: Antimicrobial activity against Streptococcus pneumoniae ATCC 6303 by broth microdilution susceptibility assay.
The test system of assay [9] is DU-145. As to the kind of experiment: Growth inhibition of human DU145 cells.
The test system of assay [10] is Enterococcus faecalis. As to the kind of experiment: Antimicrobial activity against vancomycin-resistant Enterococcus faecalis isolate by broth microdilution susceptibility assay. A digest of the protocol: as §1
Assay [11] deals with Streptococcus pneumoniae. Briefly: Antimicrobial activity against penicillin-resistant Streptococcus pneumoniae isolate by broth microdilution susceptibility assay. A digest of the protocol: as §1
For assay [12], the system named is Neisseria gonorrhoeae. Briefly: Antimicrobial activity against Neisseria gonorrhoeae ATCC 49226 by broth microdilution susceptibility assay.
Assay [13] has as its system Streptococcus pneumoniae. Briefly: Antimicrobial activity against Streptococcus pneumoniae isolate by broth microdilution susceptibility assay.
Assay [14] concerns BXPC-3. Briefly: Growth inhibition of human BxPC3 cells.
Assay [15] has as its system Streptococcus. Briefly: Antimicrobial activity against Streptococcus isolate by broth microdilution susceptibility assay.
For assay [16], the system named is SF-268. Briefly: Growth inhibition of human SF268 cells.
Assay [17] has as its system P388. Briefly: Growth inhibition of mouse P388 cells.
The subject of assay [18] is Candida albicans. Briefly: Antimicrobial activity against Candida albicans ATCC 90028 by broth microdilution susceptibility assay.
Assay [19] concerns Staphylococcus aureus. As to the kind of experiment: Antimicrobial activity against Staphylococcus aureus ATCC 29213 by broth microdilution susceptibility assay. An outline of the steps:
as §1

In assay [20] the test system is Cryptococcus neoformans. Briefly: Antimicrobial activity against Cryptococcus neoformans ATCC 90112 by broth microdilution susceptibility assay.
Assay [21] relates to Escherichia coli. As to the kind of experiment: Antimicrobial activity against Escherichia coli ATCC 25922 by broth microdilution susceptibility assay.
Assay [22] deals with Staphylococcus aureus. Briefly: Antimicrobial activity against methicillin-resistant Staphylococcus aureus isolate by broth microdilution susceptibility assay. An outline of the steps:
as §1

The test system of assay [23] is Bacillus subtilis. As to the kind of experiment: Antimicrobial activity against Bacillus subtilis isolate by broth microdilution susceptibility assay.

For `CCOC1=C(C)C(=O)c2ccn3c(C)ncc3c2C1=O` [CRIBROSTATIN 6], the GI50 in assay [1] is 0.21 µg/mL (≈ 0.777 µM); in assay [3] it was greater than 1 µg/mL; in [4], greater than 1 µg/mL; in assay [9], 0.38 µg/mL (≈ 1.41 µM); in assay [14], greater than 1 µg/mL; in assay [16], 0.24 µg/mL (≈ 0.888 µM). In assay [17], this compound registered a GI50 of 0.29 µg/mL (≈ 1.07 µM). Besides, the MIC is greater than 64 µg/mL in assay [2]; greater than 64 µg/mL in assay [5]; 32 µg/mL (≈ 118 µM) in assay [6]; 16 µg/mL (≈ 59.2 µM) in [7]; 0.5 µg/mL (≈ 1.85 µM) in assay [8]; 32 µg/mL (≈ 118 µM) in assay [10]. For the same compound, the MIC worked out at 2 µg/mL (≈ 7.4 µM) in assay [11]; 0.0625 µg/mL (≈ 0.231 µM) in assay [12]; 1 µg/mL (≈ 3.7 µM) in [13]; 16 µg/mL (≈ 59.2 µM) in [15]; 64 µg/mL (≈ 237 µM) in assay [18]; 16 µg/mL (≈ 59.2 µM) in assay [19]. For the same compound, the minimal inhibitory concentration (MIC) in [20] was 2 µg/mL (≈ 7.4 µM); in [21], greater than 64 µg/mL; in assay [22], 16 µg/mL (≈ 59.2 µM); in assay [23] it was 2 µg/mL (≈ 7.4 µM). Moreover, in assay [17] (read-out: ED50 (the source's name)), the EC50 stood at 0.3 µg/mL (≈ 1.11 µM).

What is called GI50 is the concentration giving 50% growth inhibition. The low end stands for more potent growth inhibition, the high end for less potent growth inhibition. The MIC is the least concentration at which growth counts as inhibited.
